# What was measured:
# [1] = Inhibition of helicase activity of BK polyomavirus LTAg (E265 to D629 residues) expressed in Escherichia coli using Cy5/BHQ3 dsDNA pre-incubated for 20 mins and measured after 120 to 180 mins by fluorescence based assay; set-up: species or system Betapolyomavirus hominis
# Large T antigen = biological target: T1, Large T antigen (JC polyomavirus, UniProt P03072); assay: Inhibition of helicase activity of JC polyomavirus LTAg (E264 to D628 residues) expressed in Escherichia coli using Cy5/BHQ3 dsDNA pre-incubated for 20 mins and measured after 120 to 180 mins by fluorescence based assay
# T1 sequence (P03072 whole entry): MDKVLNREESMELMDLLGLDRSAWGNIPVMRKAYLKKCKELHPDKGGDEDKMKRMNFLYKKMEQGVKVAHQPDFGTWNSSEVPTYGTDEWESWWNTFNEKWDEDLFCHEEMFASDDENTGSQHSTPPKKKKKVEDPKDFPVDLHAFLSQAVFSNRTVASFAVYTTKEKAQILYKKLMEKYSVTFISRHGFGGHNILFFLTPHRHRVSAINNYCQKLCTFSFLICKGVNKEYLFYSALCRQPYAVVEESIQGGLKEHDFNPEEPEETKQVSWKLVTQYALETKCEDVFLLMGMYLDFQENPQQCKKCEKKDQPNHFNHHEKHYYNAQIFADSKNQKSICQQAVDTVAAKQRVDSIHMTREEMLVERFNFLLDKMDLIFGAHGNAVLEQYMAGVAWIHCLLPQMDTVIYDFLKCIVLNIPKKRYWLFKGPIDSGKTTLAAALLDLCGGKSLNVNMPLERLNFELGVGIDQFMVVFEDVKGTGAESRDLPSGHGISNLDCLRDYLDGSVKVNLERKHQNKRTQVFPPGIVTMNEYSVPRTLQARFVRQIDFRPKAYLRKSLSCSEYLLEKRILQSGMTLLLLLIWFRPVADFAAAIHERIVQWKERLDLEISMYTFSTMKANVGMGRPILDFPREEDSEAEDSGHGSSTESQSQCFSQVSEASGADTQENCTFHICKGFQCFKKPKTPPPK
# JC polyomavirus = assay: Antiviral activity against JC polyomavirus infected in […] G144 […] cells assessed as reduction in late viral protein and viral capsid protein VP1 incubated for 72 hrs by branched DNA assay; type: functional, organism-based
# Procedure, shortened: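 G144 […] cells plated on poly-ornithine (0.005%)/laminin (10 µg/ml)-coated flasks, infected with MAD4 JCV at MOI = 1 TCID₅₀ for 24 hr, then replated at 5,000 cells/well in differentiation medium. Compounds added in DMSO (0.5% final) for 72 hr. Lysates denatured with NaOH at 52°C for 30 min; VP1 DNA measured by bDNA capture probes. EC50 from four-parameter curve fit.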
# [2] = Cytotoxicity against […] G144 […] cells; type: cell-based
Compound,IC50 [1],IC50 (Large T antigen),EC50 (JC polyomavirus),CC50 [2]
COc1cccc(OC)c1-c1nn2cnnc2s1,> 80 µM,> 80 µM,,
COc1ccccc1-c1nc2cc(N)ncc2s1,8.7 µM,4.3 µM,,
c1ccc(-c2nc3ccncc3s2)c(OCCC2CCOCC2)c1,11 µM,9.6 µM,7.7 µM,> 50 µM
c1ccc(Oc2ccccc2-c2nc3ccncc3s2)cc1,10.2 µM,10.5 µM,36 µM,> 50 µM
c1ccc(-c2nn3cnnc3s2)c(OCCC2CCOCC2)c1,8.4 µM,5.8 µM,15 µM,> 50 µM
c1cc2c(c(-c3nn4cnnc4s3)c1)OCC2,21 µM,13.5 µM,> 16 µM,> 50 µM
CC(=O)Nc1ccc(Oc2ncccc2-c2nc3ccncc3s2)cc1,,0.6 µM,40 µM,> 50 µM
COc1ccccc1-c1nn2cnnc2s1,29 µM,19.4 µM,> 60 µM,> 80 µM
COc1ccc(-c2nn3cnnc3s2)c(OC)c1,24 µM,18 µM,,
c1cc2c(c(-c3nc4ccncc4s3)c1)OCC2,15 µM,8.7 µM,0.26 µM,> 50 µM
c1ccc(-c2nn3cnnc3s2)c(OCC2CCOCC2)c1,17 µM,6.3 µM,,
CCOc1ccccc1-c1nc2ccncc2s1,8 µM,9.1 µM,7.4 µM,> 50 µM
c1ccc(Oc2ccccc2-c2nn3cnnc3s2)cc1,3.7 µM,4.9 µM,34 µM,> 50 µM
c1ccc(Oc2ncccc2-c2nc3ccncc3s2)cc1,1.3 µM,1.4 µM,3.8 µM,> 50 µM
CC(=O)Nc1ccc(Oc2ccccc2-c2nc3ccncc3s2)cc1,1.6 µM,0.9 µM,48 µM,> 50 µM
c1ccc(-c2nn3cnnc3s2)c(OCCN2CCOCC2)c1,73 µM,52 µM,,
COc1ccccc1-c1nc2ccncc2s1,10.7 µM,5 µM,1.5 µM,> 50 µM
CCOc1ccccc1-c1nn2cnnc2s1,,18 µM,44 µM,> 65 µM
COc1ccccc1Cc1nn2cnnc2s1,> 80 µM,> 80 µM,,
c1ccc(Oc2ncccc2-c2nn3cnnc3s2)cc1,11 µM,8.8 µM,76 µM,> 50 µM
CNc1cc2nc(-c3ccccc3OC)sc2cn1,> 80 µM,> 80 µM,,
CCOc1ccccc1-c1nc2cnccc2s1,> 80 µM,> 80 µM,,
COc1ccccc1-c1nc2ccnc(N)c2s1,> 80 µM,> 80 µM,,
Oc1ccccc1-c1nc2ccncc2s1,53 µM,37 µM,,

# The next lines start with results.
IC50 [1],IC50 (Large T antigen),Compound,EC50 (JC polyomavirus),CC50 [2]
24 µM,15.5 µM,c1cc2c(c(-c3nn4cnnc4s3)c1)OCCC2,,
> 80 µM,> 80 µM,Oc1ccccc1-c1nn2cnnc2s1,,
> 80 µM,> 80 µM,CN(C)c1ccccc1-c1nn2cnnc2s1,,
7.3 µM,5.5 µM,c1ccc(Oc2ccncc2-c2nn3cnnc3s2)cc1,,
> 80 µM,> 80 µM,Cc1ccccc1-c1nn2cnnc2s1,,
42 µM,25 µM,N#CCCCOc1ccccc1-c1nn2cnnc2s1,,
63 µM,28.5 µM,COCCOc1ccccc1-c1nn2cnnc2s1,,
> 80 µM,62 µM,COc1cccc(-c2nn3cnnc3s2)c1OC,,
> 80 µM,> 80 µM,Nc1ccccc1-c1nn2cnnc2s1,,
> 80 µM,> 80 µM,c1ccc(Oc2ncncc2-c2nn3cnnc3s2)cc1,,
> 80 µM,> 80 µM,c1ccc(C2CC2)c(-c2nn3cnnc3s2)c1,,
